Measured values from ChEMBL document CHEMBL5113395, “Azetidin-2-one-based small molecules as dual hHDAC6/HDAC8 inhibitors: Investigation of their mechanism of action and impact of dual inhibition profile on cell viability” (Eur J Med Chem, 2022).
The source made the active and inactive calls. The rule behind the calls is not given here.

Key:
Histone deacetylase 1 [1] = molecular target: T1, Histone deacetylase 1 (Homo sapiens, UniProt Q13547); experiment: Inhibition of recombinant human full length C-terminal FLAG/His-tagged HDAC1 expressed in Sf9 insect cells using ZMAL (Z-(Ac)Lys-AMC as substrate measured after 90 mins by fluorescence plate reader analysis
[2] = molecular target: T2, Protein deacetylase HDAC6 (Homo sapiens, UniProt Q9UBN7); experiment: Inhibition of recombinant human full length N-terminal GST-tagged HDAC6 expressed in Sf9 cells using ZMAL (Z-(Ac)Lys-AMC as substrate measured after 90 mins by fluorescence plate reader analysis
T2 sequence (Q9UBN7 whole entry): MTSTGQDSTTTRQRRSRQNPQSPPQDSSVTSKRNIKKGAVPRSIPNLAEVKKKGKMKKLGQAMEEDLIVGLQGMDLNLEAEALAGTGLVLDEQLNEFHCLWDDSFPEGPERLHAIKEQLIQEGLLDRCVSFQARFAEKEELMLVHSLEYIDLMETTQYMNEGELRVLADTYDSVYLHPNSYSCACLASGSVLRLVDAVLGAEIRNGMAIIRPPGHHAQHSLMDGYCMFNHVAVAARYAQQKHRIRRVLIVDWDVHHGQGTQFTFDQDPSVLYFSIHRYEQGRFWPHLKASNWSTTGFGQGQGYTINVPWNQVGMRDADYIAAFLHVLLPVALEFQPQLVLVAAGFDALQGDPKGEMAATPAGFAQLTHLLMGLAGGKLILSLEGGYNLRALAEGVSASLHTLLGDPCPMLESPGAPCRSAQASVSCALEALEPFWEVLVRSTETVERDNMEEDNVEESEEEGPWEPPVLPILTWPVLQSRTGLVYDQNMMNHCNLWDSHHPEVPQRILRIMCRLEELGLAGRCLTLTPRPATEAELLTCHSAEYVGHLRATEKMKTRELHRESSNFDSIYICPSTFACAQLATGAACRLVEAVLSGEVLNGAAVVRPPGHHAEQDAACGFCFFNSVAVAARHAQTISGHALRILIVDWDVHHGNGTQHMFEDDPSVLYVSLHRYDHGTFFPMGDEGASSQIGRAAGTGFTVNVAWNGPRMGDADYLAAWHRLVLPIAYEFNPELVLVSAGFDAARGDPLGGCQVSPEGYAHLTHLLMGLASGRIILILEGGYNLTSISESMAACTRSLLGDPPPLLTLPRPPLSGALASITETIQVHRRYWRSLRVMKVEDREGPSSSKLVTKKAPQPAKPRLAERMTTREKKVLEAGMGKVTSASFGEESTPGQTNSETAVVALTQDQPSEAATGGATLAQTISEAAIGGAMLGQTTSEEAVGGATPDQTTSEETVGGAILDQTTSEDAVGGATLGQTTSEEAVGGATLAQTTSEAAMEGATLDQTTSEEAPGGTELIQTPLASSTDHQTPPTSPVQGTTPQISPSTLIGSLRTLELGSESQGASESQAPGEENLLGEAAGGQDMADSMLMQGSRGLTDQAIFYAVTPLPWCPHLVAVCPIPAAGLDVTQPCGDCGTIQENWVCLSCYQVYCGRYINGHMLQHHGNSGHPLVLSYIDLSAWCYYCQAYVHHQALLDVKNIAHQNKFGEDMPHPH

[3] = Cytotoxicity against mouse NIH3T3 cells assessed as inhibition of cell growth by neutral red uptake assay
Histone deacetylase 1 [4] = molecular target: T1, Histone deacetylase 1; experiment: Inhibition of recombinant human full length C-terminal FLAG/His-tagged HDAC1 expressed in Sf9 insect cells using ZMAL (Z-(Ac)Lys-AMC as substrate at 50 uM measured after 90 mins by fluorescence plate reader analysis relative to control
Histone deacetylase 1 [5] = molecular target: T1, Histone deacetylase 1; experiment: Inhibition of recombinant human full length C-terminal FLAG/His-tagged HDAC1 expressed in Sf9 insect cells using ZMAL (Z-(Ac)Lys-AMC as substrate at 10 uM measured after 90 mins by fluorescence plate reader analysis relative to control
Histone deacetylase 1 [6] = molecular target: T1, Histone deacetylase 1; experiment: Inhibition of recombinant human full length C-terminal FLAG/His-tagged HDAC1 expressed in Sf9 insect cells using ZMAL (Z-(Ac)Lys-AMC as substrate at 1 uM measured after 90 mins by fluorescence plate reader analysis relative to control
HCT-116 = experiment: Antiproliferation activity against human HCT-116 cells assessed as reduction in cell viability at 5 to 50 uM measured after 48 hrs by MTT assay; assay type: functional, cell-based; settings: dose 5-50 µM
How it was run: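 HCT116 cells in DMEM with 10% heat-inactivated FBS were seeded at 3×10^4 cells/well and treated in triplicate at 1, 5, 10 and 50 µM for 24 and 48 h. MTT at 0.5 mg/mL was added for 3 h, formazan was dissolved in DMSO, and absorbance was read at 570 nm.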

U-937 = experiment: Antiproliferation activity against human U-937 cells assessed as reduction in cell viability at 5 to 50 uM measured after 48 hrs by CCK-8 assay; assay type: functional, cell-based; settings: dose 5-50 µM
How it was run: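 U937 cells were exposed in triplicate to 1, 5, 10 and 50 µM for 24 and 48 h. CCK-8 (WST-8) reagent was then added, with 3 h further incubation at 37 °C, and absorbance was read at 450 nm to give viability.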

[7] = molecular target: T3, Histone deacetylase 8 (Homo sapiens) (UniProt Q9BY41); experiment: Inhibition of recombinant human HDAC8 using FLUOR DE LYS as substrate preincubated for 15 mins followed by substrate addition at 50 uM measured after 1 hrs by fluorescence plate reader analysis relative to control; settings: time 75.0 min
T3 sequence (whole entry): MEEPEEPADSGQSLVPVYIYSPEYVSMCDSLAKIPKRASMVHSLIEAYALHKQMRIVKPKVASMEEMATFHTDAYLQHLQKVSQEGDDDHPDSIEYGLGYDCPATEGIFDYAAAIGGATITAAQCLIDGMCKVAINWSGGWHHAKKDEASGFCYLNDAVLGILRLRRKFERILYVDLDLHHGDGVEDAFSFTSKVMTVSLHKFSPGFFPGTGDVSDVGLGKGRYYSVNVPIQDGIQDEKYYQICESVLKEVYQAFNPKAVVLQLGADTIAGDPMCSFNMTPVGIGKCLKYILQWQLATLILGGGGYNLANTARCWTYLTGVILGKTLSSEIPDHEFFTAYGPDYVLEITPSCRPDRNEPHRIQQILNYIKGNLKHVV
How it was run: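 Kit recombinant human HDAC8 (0.45 U/reaction) was preincubated 15 min with compound (0.5% DMSO; DMSO-only control). Fluor de Lys substrate was then added at 50 µM final and the reaction ran 1 h at 30 °C. It was quenched with 2 µM TSA in Developer II for a further 1 h at 30 °C, and fluorescence read at ex 370/em 450 nm. IC50 came from nonlinear dose–response fitting.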

[8] = molecular target: T4, Protein deacetylase HDAC6 (Homo sapiens) (UniProt Q9UBN7); experiment: Inhibition of recombinant human full length N-terminal GST-tagged HDAC6 expressed in Sf9 cells using ZMAL (Z-(Ac)Lys-AMC as substrate at 50 uM measured after 90 mins by fluorescence plate reader analysis relative to control
T4 sequence (whole entry): T2 sequence (Q9UBN7 whole entry)

[9] = molecular target: T4, Protein deacetylase HDAC6 (Homo sapiens); experiment: Inhibition of recombinant human full length N-terminal GST-tagged HDAC6 expressed in Sf9 cells using ZMAL (Z-(Ac)Lys-AMC as substrate at 10 uM measured after 90 mins by fluorescence plate reader analysis relative to control
[10] = molecular target: T4, Protein deacetylase HDAC6 (Homo sapiens); experiment: Inhibition of recombinant human full length N-terminal GST-tagged HDAC6 expressed in Sf9 cells using ZMAL (Z-(Ac)Lys-AMC as substrate at 1 uM measured after 90 mins by fluorescence plate reader analysis relative to control

T1 sequence (Q13547 whole entry): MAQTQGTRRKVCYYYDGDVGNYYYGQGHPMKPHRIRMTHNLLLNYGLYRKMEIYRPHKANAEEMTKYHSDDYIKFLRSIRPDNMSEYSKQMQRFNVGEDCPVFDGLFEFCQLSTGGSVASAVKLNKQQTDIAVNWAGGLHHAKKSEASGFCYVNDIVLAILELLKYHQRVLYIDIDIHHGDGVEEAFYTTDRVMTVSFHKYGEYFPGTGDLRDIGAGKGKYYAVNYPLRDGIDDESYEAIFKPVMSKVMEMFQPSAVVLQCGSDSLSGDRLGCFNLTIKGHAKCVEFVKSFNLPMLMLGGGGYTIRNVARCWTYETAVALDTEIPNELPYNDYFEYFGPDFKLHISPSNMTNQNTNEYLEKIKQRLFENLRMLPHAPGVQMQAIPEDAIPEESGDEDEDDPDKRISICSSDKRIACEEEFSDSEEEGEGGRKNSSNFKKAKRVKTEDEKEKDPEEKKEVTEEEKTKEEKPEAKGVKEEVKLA

Compound | IC50 (Histone deacetylase 1 [1]) | IC50 [2] | inhibition (Histone deacetylase 1 [4]) | inhibition (Histone deacetylase 1 [5]) | inhibition (Histone deacetylase 1 [6]) | further results
O=C(/C=C/c1ccc(C(=O)N2CCC(N3C(=O)[C@H](c4ccccc4)[C@H]3c3ccccc3)CC2)cc1)NO (racemic) |  | 168 nM | 97.3% | 93.4% | 61% | 
O=C(CCCCCCC(=O)Nc1ccccc1)NO |  |  |  |  |  | Activity (HCT-116): Active; Activity (U-937): Active
O=C(NO)c1ccc(COC(=O)N2CCC(N3CC(c4ccccc4)(c4ccccc4)C3=O)CC2)cc1 | 4100 nM | 18.5 nM |  |  |  | inhibition [7]: 13%; CC50 [3]: 80000 nM
O=C(NO)c1ccc(/C=C/C(=O)N2CCC(N3C(=O)[C@H](c4ccccc4)[C@H]3c3ccccc3)CC2)cc1 (racemic) |  | 130 nM | 100% | 90.1% | 49.7% | 
COc1ccc(Cn2ccc3ccc(C(=O)NO)cc32)cc1 |  |  |  |  |  | Activity (HCT-116): Active; Activity (U-937): Active

The next lines start with results.

IC50 (Histone deacetylase 1 [1]) | IC50 [2] | inhibition (Histone deacetylase 1 [4]) | inhibition (Histone deacetylase 1 [5]) | inhibition (Histone deacetylase 1 [6]) | Compound | further results
1270 nM | 203 nM |  |  |  | O=C(NO)c1ccc(NC(=O)N2CCC(N3C(=O)[C@H](c4ccccc4)[C@H]3c3ccccc3)CC2)cc1 (racemic) | 
5140 nM | 121 nM |  |  |  | O=C(NO)c1ccc(CC(=O)N2CCC(N3C(=O)[C@H](c4ccccc4)[C@H]3c3ccccc3)CC2)cc1 (racemic) | CC50 [3]: 48000 nM
15100 nM | 270 nM |  |  |  | O=C(NO)c1ccc(CNC(=O)N2CCC(N3C(=O)CC3c3cccc(Cl)c3)CC2)cc1 (racemic) | 
 |  | 83.6% | 48.7% | 17.2% | O=C(NO)c1ccc(CCC(=O)N2CCC(N3C(=O)[C@H](c4ccccc4)[C@H]3c3ccccc3)CC2)cc1 (racemic) | inhibition [8]: 102%; inhibition [9]: 97.1%; inhibition [10]: 69.7%
3100 nM | 399 nM |  |  |  | Cc1cccc(C2CC(=O)N2C2CCN(C(=O)NCc3ccc(C(=O)NO)cc3)CC2)c1 (racemic) | CC50 [3]: 100000 nM
 |  | 82.7% | 53.3% | 23.6% | O=C(Cc1ccc(NC(=O)N2CCC(N3C(=O)[C@H](c4ccccc4)[C@H]3c3ccccc3)CC2)cc1)NO (racemic) | inhibition [8]: 103%; inhibition [9]: 94.2%; inhibition [10]: 60.2%
 |  | 89.5% | 66.4% | 22.3% | O=C(CCc1ccc(C(=O)N2CCC(N3C(=O)[C@H](c4ccccc4)[C@H]3c3ccccc3)CC2)cc1)NO (racemic) | inhibition [8]: 98.4%; inhibition [9]: 85.7%; inhibition [10]: 35.9%
